From ChEMBL document CHEMBL4392861, “Synthesis and evaluation of the HIF-1α inhibitory activities of novel ursolic acid tetrazole derivatives” (Bioorg Med Chem Lett, 2019)

How the values were obtained:
Format in all cases: cell-based
Hep 3B2 [1] = assay: Cytotoxicity against human Hep3B cells assessed as reduction in cell viability after 24 hrs by MTT assay
Procedure, shortened: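 Hep3B cells exposed to compounds for 24 h under normoxic conditions; viability read by MTT assay; IC50 from mean ± SE, n=3.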

Hep 3B2 [2] = assay: Cytotoxicity against human Hep3B cells assessed as reduction in cell viability up to 30 uM after 24 hrs in presence of 20% O2 by MTT assay; settings: hep 3b2, 24 h
Procedure, shortened: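 Hep3B cells treated with the indicated concentrations (up to 30 µM) for 24 h, then viability determined by MTT assay.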

[3] = target: Hypoxia-inducible factor 1-alpha (Homo sapiens, UniProt Q16665); assay: Inhibition of hypoxia-induced HIF1alpha transcriptional activity in human Hep3B cells after 24 hrs in hypoxic condition by HRE-dependent dual luciferase reporter gene assay
Procedure, shortened: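 Hep3B cells transiently co-transfected with pGL3-HRE-luciferase and pRL-CMV vectors, incubated 24 h, then treated with compounds for 24 h under hypoxia. Luciferase activity measured […]. IC50 given as mean ± SE, n=3.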

Structure (SMILES): CC(=O)O[C@H]1CC[C@]2(C)[C@H]3CC=C4[C@@H]5[C@@H](C)[C@H](C)CC[C@]5(C(=O)Nc5nnn[nH]5)CC[C@@]4(C)[C@]3(C)CC[C@H]2C1(C)C
- IC50 (Hep 3B2 [1]): > 100 µM
- Activity (Hep 3B2 [2]): Non-Toxic
- IC50 [3]: 4.7 µM
- inhibition [3]: Dose-dependent effect

Structure (SMILES): C[C@H]1[C@H](C)CC[C@]2(C(=O)OCCNc3ccc(-c4nnn[nH]4)cc3)CC[C@]3(C)C(=CC[C@@H]4[C@@]5(C)CCC(=O)C(C)(C)[C@@H]5CC[C@]43C)[C@H]12
- IC50 (Hep 3B2 [1]): > 100 µM
- IC50 [3]: 18.1 µM

Structure (SMILES): C[C@H]1[C@H](C)CC[C@]2(C(=O)OCCCNc3ccccc3-c3nnn[nH]3)CC[C@]3(C)C(=CC[C@@H]4[C@@]5(C)CC[C@H](O)C(C)(C)[C@@H]5CC[C@]43C)[C@H]12
- IC50 (Hep 3B2 [1]): > 100 µM
- IC50 [3]: > 100 µM

Structure (SMILES): C[C@H]1[C@H](C)CC[C@]2(C(=O)OCCNc3nnn[nH]3)CC[C@]3(C)C(=CC[C@@H]4[C@@]5(C)CC[C@H](O)C(C)(C)[C@@H]5CC[C@]43C)[C@H]12
- IC50 (Hep 3B2 [1]): > 100 µM
- IC50 [3]: 8.5 µM

Structure (SMILES): CCCC(=O)O[C@H]1CC[C@]2(C)[C@H]3CC=C4[C@@H]5[C@@H](C)[C@H](C)CC[C@]5(C(=O)Nc5nnn[nH]5)CC[C@@]4(C)[C@]3(C)CC[C@H]2C1(C)C
- IC50 (Hep 3B2 [1]): 4.7 µM
- IC50 [3]: 1.4 µM

Structure (SMILES): C[C@H]1[C@H](C)CC[C@]2(C(=O)O)CC[C@]3(C)C(=CC[C@@H]4[C@@]5(C)CC[C@H](O)C(C)(C)[C@@H]5CC[C@]43C)[C@H]12 [URSOLIC ACID]
- IC50 [3]: > 100 µM

Structure (SMILES): C[C@H]1[C@H](C)CC[C@]2(C(=O)Nc3nnn[nH]3)CC[C@]3(C)C(=CC[C@@H]4[C@@]5(C)CC/C(=N\Nc6ccccc6)C(C)(C)[C@@H]5CC[C@]43C)[C@H]12
- IC50 (Hep 3B2 [1]): 11.9 µM
- IC50 [3]: 2.2 µM

Structure (SMILES): C[C@H]1[C@H](C)CC[C@]2(C(=O)OCCn3nnnc3-c3ccc(Cl)cc3)CC[C@]3(C)C(=CC[C@@H]4[C@@]5(C)CC[C@H](O)C(C)(C)[C@@H]5CC[C@]43C)[C@H]12
- IC50 (Hep 3B2 [1]): > 100 µM
- IC50 [3]: 76.4 µM

Structure (SMILES): C[C@H]1[C@H](C)CC[C@]2(C(=O)Nc3nnn[nH]3)CC[C@]3(C)C(=CC[C@@H]4[C@@]5(C)CC[C@H](OC(=O)c6ccccc6)C(C)(C)[C@@H]5CC[C@]43C)[C@H]12
- IC50 (Hep 3B2 [1]): 18.5 µM
- IC50 [3]: 0.8 µM

Structure (SMILES): C[C@H]1[C@H](C)CC[C@]2(C(=O)Nc3nnn[nH]3)CC[C@]3(C)C(=CC[C@@H]4[C@@]5(C)CCC(=O)C(C)(C)[C@@H]5CC[C@]43C)[C@H]12
- IC50 (Hep 3B2 [1]): > 100 µM
- IC50 [3]: 18.1 µM

Structure (SMILES): C[C@H]1[C@H](C)CC[C@]2(C(=O)OCCNc3ccc(-c4nnn[nH]4)cc3)CC[C@]3(C)C(=CC[C@@H]4[C@@]5(C)CC[C@H](O)C(C)(C)[C@@H]5CC[C@]43C)[C@H]12
- IC50 (Hep 3B2 [1]): > 100 µM
- IC50 [3]: 26.2 µM

Structure (SMILES): C[C@H]1[C@H](C)CC[C@]2(C(=O)OCCCNc3cccc(-c4nnn[nH]4)c3)CC[C@]3(C)C(=CC[C@@H]4[C@@]5(C)CC[C@H](O)C(C)(C)[C@@H]5CC[C@]43C)[C@H]12
- IC50 (Hep 3B2 [1]): > 100 µM
- IC50 [3]: 13.2 µM

Structure (SMILES): COc1ccc(-c2nnnn2CCOC(=O)[C@]23CC[C@@H](C)[C@H](C)[C@H]2C2=CC[C@@H]4[C@@]5(C)CC[C@H](O)C(C)(C)[C@@H]5CC[C@@]4(C)[C@]2(C)CC3)cc1
- IC50 (Hep 3B2 [1]): > 100 µM
- IC50 [3]: > 100 µM

Structure (SMILES): C[C@H]1[C@H](C)CC[C@]2(C(=O)OCCNc3cccc(-c4nnn[nH]4)c3)CC[C@]3(C)C(=CC[C@@H]4[C@@]5(C)CC[C@H](O)C(C)(C)[C@@H]5CC[C@]43C)[C@H]12
- IC50 (Hep 3B2 [1]): > 100 µM
- IC50 [3]: 8.9 µM

Structure (SMILES): C[C@H]1[C@H](C)CC[C@]2(C(=O)OCCNc3ccccc3-c3nnn[nH]3)CC[C@]3(C)C(=CC[C@@H]4[C@@]5(C)CC[C@H](O)C(C)(C)[C@@H]5CC[C@]43C)[C@H]12
- IC50 (Hep 3B2 [1]): > 100 µM
- IC50 [3]: > 100 µM

Structure (SMILES): C[C@H]1[C@H](C)CC[C@]2(C(=O)OCCCNc3cccc(-c4nnn[nH]4)c3)CC[C@]3(C)C(=CC[C@@H]4[C@@]5(C)CCC(=O)C(C)(C)[C@@H]5CC[C@]43C)[C@H]12
- IC50 (Hep 3B2 [1]): > 100 µM
- IC50 [3]: > 100 µM

Structure (SMILES): C[C@H]1[C@H](C)CC[C@]2(C(=O)OCCCn3nnnc3-c3ccc4c(c3)OCO4)CC[C@]3(C)C(=CC[C@@H]4[C@@]5(C)CC[C@H](O)C(C)(C)[C@@H]5CC[C@]43C)[C@H]12
- IC50 (Hep 3B2 [1]): > 100 µM
- IC50 [3]: 83 µM

Structure (SMILES): C[C@H]1[C@H](C)CC[C@]2(C(=O)OCCCn3nnnc3-c3ccccc3)CC[C@]3(C)C(=CC[C@@H]4[C@@]5(C)CC[C@H](O)C(C)(C)[C@@H]5CC[C@]43C)[C@H]12
- IC50 (Hep 3B2 [1]): > 100 µM
- IC50 [3]: 40 µM

Structure (SMILES): C[C@H]1[C@H](C)CC[C@]2(C(=O)OCn3ncn(-c4ccccc4)c3=O)CC[C@]3(C)C(=CC[C@@H]4[C@@]5(C)CC[C@H](O)C(C)(C)[C@@H]5CC[C@]43C)[C@H]12
- IC50 (Hep 3B2 [1]): > 100 µM
- IC50 [3]: 36.9 µM

Structure (SMILES): C[C@H]1[C@H](C)CC[C@]2(C(=O)Nc3nnn[nH]3)CC[C@]3(C)C(=CC[C@@H]4[C@@]5(C)CC[C@H](O)C(C)(C)[C@@H]5CC[C@]43C)[C@H]12
- IC50 (Hep 3B2 [1]): > 100 µM
- IC50 [3]: 13.3 µM

Structure (SMILES): COc1ccc(-c2nnnn2CCCOC(=O)[C@]23CC[C@@H](C)[C@H](C)[C@H]2C2=CC[C@@H]4[C@@]5(C)CC[C@H](O)C(C)(C)[C@@H]5CC[C@@]4(C)[C@]2(C)CC3)cc1
- IC50 (Hep 3B2 [1]): > 100 µM
- IC50 [3]: 27.4 µM

Structure (SMILES): C[C@H]1[C@H](C)CC[C@]2(C(=O)OCCCNc3ccccc3-c3nnn[nH]3)CC[C@]3(C)C(=CC[C@@H]4[C@@]5(C)CCC(=O)C(C)(C)[C@@H]5CC[C@]43C)[C@H]12
- IC50 (Hep 3B2 [1]): > 100 µM
- IC50 [3]: > 100 µM

Structure (SMILES): C[C@H]1[C@H](C)CC[C@]2(C(=O)OCCNc3ccccc3-c3nnn[nH]3)CC[C@]3(C)C(=CC[C@@H]4[C@@]5(C)CCC(=O)C(C)(C)[C@@H]5CC[C@]43C)[C@H]12
- IC50 (Hep 3B2 [1]): > 100 µM
- IC50 [3]: > 100 µM

Structure (SMILES): C[C@H]1[C@H](C)CC[C@]2(C(=O)OCCCNc3ccc(-c4nnn[nH]4)cc3)CC[C@]3(C)C(=CC[C@@H]4[C@@]5(C)CCC(=O)C(C)(C)[C@@H]5CC[C@]43C)[C@H]12
- IC50 (Hep 3B2 [1]): > 100 µM
- IC50 [3]: > 100 µM

Structure (SMILES): C[C@H]1[C@H](C)CC[C@]2(C(=O)O)CC[C@]3(C)C(=CC[C@@H]4[C@@]5(C)CC(=C\c6ccc(Cl)cc6)/C(=N\NC(=N)N)C(C)(C)[C@@H]5CC[C@]43C)[C@H]12
- IC50 (Hep 3B2 [1]): > 100 µM
- IC50 [3]: 4 µM

Structure (SMILES): C[C@H]1[C@H](C)CC[C@]2(C(=O)OCCNc3cccc(-c4nnn[nH]4)c3)CC[C@]3(C)C(=CC[C@@H]4[C@@]5(C)CCC(=O)C(C)(C)[C@@H]5CC[C@]43C)[C@H]12
- IC50 (Hep 3B2 [1]): > 100 µM
- IC50 [3]: > 100 µM

Structure (SMILES): C[C@H]1[C@H](C)CC[C@]2(C(=O)Nc3nnn[nH]3)CC[C@]3(C)C(=CC[C@@H]4[C@@]5(C)CC[C@H](OC(=O)C(F)(F)F)C(C)(C)[C@@H]5CC[C@]43C)[C@H]12
- IC50 (Hep 3B2 [1]): 6.4 µM
- IC50 [3]: 1.6 µM

Structure (SMILES): C[C@H]1[C@H](C)CC[C@]2(C(=O)OCCCNc3nnn[nH]3)CC[C@]3(C)C(=CC[C@@H]4[C@@]5(C)CCC(=O)C(C)(C)[C@@H]5CC[C@]43C)[C@H]12
- IC50 (Hep 3B2 [1]): > 100 µM
- IC50 [3]: 16.7 µM

Structure (SMILES): C[C@H]1[C@H](C)CC[C@]2(C(=O)OCCCNc3ccc(-c4nnn[nH]4)cc3)CC[C@]3(C)C(=CC[C@@H]4[C@@]5(C)CC[C@H](O)C(C)(C)[C@@H]5CC[C@]43C)[C@H]12
- IC50 (Hep 3B2 [1]): > 100 µM
- IC50 [3]: > 100 µM

Structure (SMILES): C[C@H]1[C@H](C)CC[C@]2(C(=O)OCCNc3nnn[nH]3)CC[C@]3(C)C(=CC[C@@H]4[C@@]5(C)CCC(=O)C(C)(C)[C@@H]5CC[C@]43C)[C@H]12
- IC50 (Hep 3B2 [1]): > 100 µM
- IC50 [3]: 14.2 µM

Structure (SMILES): C[C@H]1[C@H](C)CC[C@]2(C(=O)OCCCNc3nnn[nH]3)CC[C@]3(C)C(=CC[C@@H]4[C@@]5(C)CC[C@H](O)C(C)(C)[C@@H]5CC[C@]43C)[C@H]12
- IC50 (Hep 3B2 [1]): > 100 µM
- IC50 [3]: 10.3 µM

Structure (SMILES): C[C@H]1[C@H](C)CC[C@]2(C(=O)OCCCn3nnnc3-c3ccc(Cl)cc3)CC[C@]3(C)C(=CC[C@@H]4[C@@]5(C)CC[C@H](O)C(C)(C)[C@@H]5CC[C@]43C)[C@H]12
- IC50 (Hep 3B2 [1]): > 100 µM
- IC50 [3]: 7.5 µM

Structure (SMILES): C[C@H]1[C@H](C)CC[C@]2(C(=O)OCCn3nnnc3-c3ccccc3)CC[C@]3(C)C(=CC[C@@H]4[C@@]5(C)CC[C@H](O)C(C)(C)[C@@H]5CC[C@]43C)[C@H]12
- IC50 (Hep 3B2 [1]): > 100 µM
- IC50 [3]: 18.1 µM

Structure (SMILES): C[C@H]1[C@H](C)CC[C@]2(C(=O)OCCn3nnnc3-c3ccc4c(c3)OCO4)CC[C@]3(C)C(=CC[C@@H]4[C@@]5(C)CC[C@H](O)C(C)(C)[C@@H]5CC[C@]43C)[C@H]12
- IC50 (Hep 3B2 [1]): > 100 µM
- IC50 [3]: > 100 µM
